Laboratory results from ChEMBL document CHEMBL4340542, “Design, synthesis and biological evaluation of 4-aniline-thieno[2,3-d]pyrimidine derivatives as MNK1 inhibitors against renal cell carcinoma and nasopharyngeal carcinoma” (Bioorg Med Chem, 2019).
pIC50: −log10 of the molar value. The source made the active and inactive calls. The calls are words filed in the database; no cut-off is given here.

Legend:
[1] = target: MAP kinase-interacting serine/threonine-protein kinase 1 (Homo sapiens, UniProt Q9BUB5); assay: Inhibition of human MNK1 using CREBtide substrate by gamma-[32P]-ATP competitive inhibition assay
Sequence of MAP kinase-interacting serine/threonine-protein kinase 1 (Q9BUB5 whole entry): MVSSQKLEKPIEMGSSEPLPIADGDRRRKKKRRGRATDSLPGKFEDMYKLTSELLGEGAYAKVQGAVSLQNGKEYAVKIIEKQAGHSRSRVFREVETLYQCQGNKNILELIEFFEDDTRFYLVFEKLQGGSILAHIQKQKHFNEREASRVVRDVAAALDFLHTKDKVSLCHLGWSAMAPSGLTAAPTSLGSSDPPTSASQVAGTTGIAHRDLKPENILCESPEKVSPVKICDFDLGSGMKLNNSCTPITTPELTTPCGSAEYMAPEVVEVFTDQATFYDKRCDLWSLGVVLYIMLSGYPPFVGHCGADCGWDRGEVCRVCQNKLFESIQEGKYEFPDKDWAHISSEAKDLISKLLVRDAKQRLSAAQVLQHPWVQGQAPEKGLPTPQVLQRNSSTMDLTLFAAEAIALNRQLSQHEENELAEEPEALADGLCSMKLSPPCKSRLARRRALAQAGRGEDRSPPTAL
How it was run: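 Run as the Eurofins KinaseProfiler radiometric assay, competitive with γ-[32P]-ATP. IC50 taken as the mean of independent experiments; the footnote gives two.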

[2] = test system: CNE; assay: Cytotoxicity against human CNE1 cells assessed as decrease in cell viability incubated for 24 hrs by MTT assay; format: functional, cell-based
How it was run: (§1)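 IC50 from an 8–10 point concentration gradient by MTT assay. Panel covers renal cell carcinoma and nasopharyngeal carcinoma lines. Values are mean ± SD, n = 3.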

[3] = test system: CNE-2; assay: Cytotoxicity against human CNE2 cells assessed as decrease in cell viability incubated for 24 hrs by MTT assay; format: functional, cell-based; how it was run: as §1
[4] = test system: SUNE1; assay: Cytotoxicity against human SUNE1 cells assessed as decrease in cell viability incubated for 24 hrs by MTT assay; format: functional, cell-based; how it was run: as §1
[5] = species on record: Homo sapiens; assay: Cytotoxicity against human HNE1 cells assessed as decrease in cell viability incubated for 24 hrs by MTT assay; format: functional, cell-based; how it was run: as §1
[6] = test system: A498; assay: Cytotoxicity against human A498 cells assessed as decrease in cell viability incubated for 24 hrs by MTT assay; format: functional, cell-based; how it was run: as §1
[7] = test system: CAKI-1; assay: Cytotoxicity against human Caki1 cells assessed as decrease in cell viability incubated for 24 hrs by MTT assay; format: functional, cell-based; how it was run: as §1
[8] = test system: 786-0; assay: Cytotoxicity against human 786-O cells assessed as decrease in cell viability incubated for 24 hrs by MTT assay; format: functional, cell-based; how it was run: as §1

SMILES | pIC50 [1] | also measured
COc1ccc(S(=O)(=O)N2CCc3c(sc4ncnc(Nc5ccc(Br)cc5)c34)C2)cc1 | 5.97 | Activity [2]: Active; Activity [3]: Active; Activity [4]: Active; Activity [5]: Active; Activity [6]: Active; Activity [7]: Active; Activity [8]: Active
COc1cccc(Nc2ncnc3sc4c(c23)CCN(C(=O)OC(C)(C)C)C4)c1 | 5.71 | 
CC(C)(C)OC(=O)N1CCc2c(sc3ncnc(Nc4ccc(Br)cc4)c23)C1 | 5.74 | 
Cc1cccc(Nc2ncnc3sc4c(c23)CCCC4)c1 | 5.75 | 
CN1CCc2c(sc3ncnc(Nc4cccc(F)c4)c23)C1 | 5.69 | 
COc1cccc(Nc2ncnc3sc4c(c23)CCN(C)C4)c1 | 5.64 | 
COc1ccc(S(=O)(=O)N2CCc3c(sc4ncnc(Nc5ccc(F)cc5F)c34)C2)cc1 | 6.08 | Activity [2]: Active; Activity [3]: Active; Activity [4]: Active; Activity [5]: Active; Activity [6]: Active; Activity [7]: Active; Activity [8]: Active
COc1ccc(S(=O)(=O)N2CCc3c(sc4ncnc(Nc5cccc(F)c5)c34)C2)cc1 | 5.86 | 
COc1cccc(Nc2ncnc3sc4c(c23)CCN(S(=O)(=O)c2cccs2)C4)c1 | 5.63 | 
O=S(=O)(c1ccc(F)cc1F)N1CCc2c(sc3ncnc(Nc4cccc(Cl)c4)c23)C1 | 5.76 | 
COc1ccc(S(=O)(=O)N2CCc3c(sc4ncnc(Nc5ccc(F)cc5Br)c34)C2)cc1 | 6.00 | Activity [2]: Active; Activity [3]: Active; Activity [4]: Active; Activity [5]: Active; Activity [6]: Active; Activity [7]: Active; Activity [8]: Active
Fc1ccc(Nc2ncnc3sc4c(c23)CCN(Cc2ccccc2)C4)c(Br)c1 | 5.95 | 
Fc1cccc(Nc2ncnc3sc4c(c23)CCN(Cc2ccccc2)C4)c1 | 5.68 | 
O=S(=O)(c1cccs1)N1CCc2c(sc3ncnc(Nc4ccc(Cl)cc4)c23)C1 | 5.79 | 
COc1cc(F)ccc1Nc1ncnc2sc3c(c12)CCN(C(=O)OC(C)(C)C)C3 | 5.87 | 
Cc1cccc(Nc2ncnc3sc4c(c23)CCN(C(=O)OC(C)(C)C)C4)c1 | 5.60 | 
CC(C)(C)OC(=O)N1CCc2c(sc3ncnc(Nc4ccc(F)cc4Br)c23)C1 | 5.76 | 
Clc1ccc(Nc2ncnc3sc4c(c23)CCCC4)cc1 | 5.79 | 
CN1CCc2c(sc3ncnc(Nc4ccc(F)cc4F)c23)C1 | 5.96 | 
COc1ccc(S(=O)(=O)N2CCc3c(sc4ncnc(Nc5ccc(Cl)cc5F)c34)C2)cc1 | 5.94 | Activity [2]: Active; Activity [3]: Active; Activity [4]: Active; Activity [5]: Active; Activity [6]: Active; Activity [7]: Active; Activity [8]: Active
O=[N+]([O-])c1ccccc1S(=O)(=O)N1CCc2c(sc3ncnc(Nc4ccc(Cl)cc4)c23)C1 | 5.78 | 

SMILES | pIC50 [1] | also measured
O=S(=O)(c1ccc(F)cc1F)N1CCc2c(sc3ncnc(Nc4ccc(Cl)cc4F)c23)C1 | 5.81 | 
O=S(=O)(c1ccc(F)cc1F)N1CCc2c(sc3ncnc(Nc4cccc(F)c4)c23)C1 | 5.69 | 
O=S(=O)(c1ccc(F)cc1F)N1CCc2c(sc3ncnc(Nc4ccc(Br)cc4)c23)C1 | 5.76 | 
Fc1cc(Cl)ccc1Nc1ncnc2sc3c(c12)CCN(Cc1ccccc1)C3 | 5.88 | 
O=S(=O)(c1cccs1)N1CCc2c(sc3ncnc(Nc4ccc(F)cc4Br)c23)C1 | 6.01 | 
Cc1cccc(Nc2ncnc3sc4c(c23)CCN(Cc2ccccc2)C4)c1 | 5.68 | 
CN1CCc2c(sc3ncnc(Nc4ccc(F)cc4Br)c23)C1 | 5.83 | 
O=S(=O)(c1cccs1)N1CCc2c(sc3ncnc(Nc4ccc(Br)cc4)c23)C1 | 5.86 | 
Brc1ccc(Nc2ncnc3sc4c(c23)CCN(Cc2ccccc2)C4)cc1 | 5.77 | 
O=[N+]([O-])c1ccccc1S(=O)(=O)N1CCc2c(sc3ncnc(Nc4ccc(Cl)cc4F)c23)C1 | 5.90 | 
COc1cc(F)ccc1Nc1ncnc2sc3c(c12)CCN(S(=O)(=O)c1ccc(F)cc1F)C3 | 6.03 | 
COc1cc(F)ccc1Nc1ncnc2sc3c(c12)CCN(Cc1ccccc1)C3 | 6.00 | 
O=[N+]([O-])c1ccccc1S(=O)(=O)N1CCc2c(sc3ncnc(Nc4cccc(Cl)c4)c23)C1 | 5.79 | 
COc1cc(F)ccc1Nc1ncnc2sc3c(c12)CCN(S(=O)(=O)c1ccccc1[N+](=O)[O-])C3 | 5.96 | 
CN1CCc2c(sc3ncnc(Nc4ccc(Cl)cc4F)c23)C1 | 5.73 | 
Cc1cccc(Nc2ncnc3sc4c(c23)CCN(S(=O)(=O)c2cccs2)C4)c1 | 5.67 | 
O=[N+]([O-])c1ccccc1S(=O)(=O)N1CCc2c(sc3ncnc(Nc4ccc(F)cc4Br)c23)C1 | 5.94 | 
CN1CCc2c(sc3ncnc(Nc4ccc(Br)cc4)c23)C1 | 5.77 | 
O=[N+]([O-])c1ccccc1S(=O)(=O)N1CCc2c(sc3ncnc(Nc4ccc(Br)cc4)c23)C1 | 5.90 | 
CN1CCc2c(sc3ncnc(Nc4ccc(Cl)cc4)c23)C1 | 5.74 | 
CC(C)(C)OC(=O)N1CCc2c(sc3ncnc(Nc4cccc(Cl)c4)c23)C1 | 5.66 | 
